Results reported in ChEMBL document CHEMBL4257486, “A novel allosteric inhibitor that prevents IKKβ activation” (Medchemcomm, 2018).
Calls of active or inactive are those of the source. The rule behind the calls is not given here.

Legend:
[1] = target: Tyrosine-protein kinase Lck (Homo sapiens) (UniProt P06239); assay: Inhibition of human Lck using KVEKIGEGTYGVVYK (Cdc2 peptide) as substrate at 100 uM after 40 mins in presence of [gamma-33P-ATP] by scintillation counting analysis
Outline: (§1)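 Radiometric [γ-33P]ATP assay (specific activity approx. 500 cpm/pmol) run by an outsourced service. Compound was added first from a 50x stock in DMSO, giving 2% DMSO final. Positive controls contained DMSO only; blanks used a reference inhibitor to set 0% activity. Reactions were started with MgATP mix, run 40 min at room temperature, and stopped with 3% phosphoric acid. They were spotted on P30 filtermat, washed in 75 mM phosphoric acid and methanol, and scintillation counted.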

[2] = target: T1, Inhibitor of nuclear factor kappa-B kinase subunit beta (Homo sapiens) (UniProt O14920); assay: Inhibition of activated human IKKB using poly[Glu:Tyr] (4:1) as substrate at 100 uM after 40 mins in presence of [gamma-33P-ATP] by scintillation counting analysis; conditions: in the assay text read “LDDRHDSGLDSMKDEEY peptide as substrate” for “poly[Glu:Tyr] (4:1) as substrate”; outline: as §1
T1 sequence (whole entry): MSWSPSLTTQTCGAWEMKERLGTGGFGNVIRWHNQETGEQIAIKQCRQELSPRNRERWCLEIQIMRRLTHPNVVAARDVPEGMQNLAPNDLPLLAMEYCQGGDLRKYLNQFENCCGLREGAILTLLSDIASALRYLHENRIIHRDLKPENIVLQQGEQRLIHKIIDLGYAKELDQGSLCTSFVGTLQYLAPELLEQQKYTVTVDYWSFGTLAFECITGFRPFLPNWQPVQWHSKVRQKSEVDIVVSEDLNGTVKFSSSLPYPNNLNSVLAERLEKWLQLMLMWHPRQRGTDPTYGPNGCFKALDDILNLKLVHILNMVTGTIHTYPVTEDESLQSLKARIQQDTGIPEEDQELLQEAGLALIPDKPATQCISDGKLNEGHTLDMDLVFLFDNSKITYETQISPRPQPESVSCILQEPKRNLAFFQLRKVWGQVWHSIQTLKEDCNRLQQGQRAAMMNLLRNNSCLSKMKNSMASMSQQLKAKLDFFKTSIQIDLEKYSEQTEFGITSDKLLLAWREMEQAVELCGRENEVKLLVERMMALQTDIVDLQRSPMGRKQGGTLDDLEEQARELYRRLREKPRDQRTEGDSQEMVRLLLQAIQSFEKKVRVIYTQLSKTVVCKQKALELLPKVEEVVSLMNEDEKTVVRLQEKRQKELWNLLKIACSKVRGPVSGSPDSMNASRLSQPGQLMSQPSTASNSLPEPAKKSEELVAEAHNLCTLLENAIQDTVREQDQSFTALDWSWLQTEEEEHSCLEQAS

Sequence of Tyrosine-protein kinase Lck (Homo sapiens) (P06239 2-509 limits assumed): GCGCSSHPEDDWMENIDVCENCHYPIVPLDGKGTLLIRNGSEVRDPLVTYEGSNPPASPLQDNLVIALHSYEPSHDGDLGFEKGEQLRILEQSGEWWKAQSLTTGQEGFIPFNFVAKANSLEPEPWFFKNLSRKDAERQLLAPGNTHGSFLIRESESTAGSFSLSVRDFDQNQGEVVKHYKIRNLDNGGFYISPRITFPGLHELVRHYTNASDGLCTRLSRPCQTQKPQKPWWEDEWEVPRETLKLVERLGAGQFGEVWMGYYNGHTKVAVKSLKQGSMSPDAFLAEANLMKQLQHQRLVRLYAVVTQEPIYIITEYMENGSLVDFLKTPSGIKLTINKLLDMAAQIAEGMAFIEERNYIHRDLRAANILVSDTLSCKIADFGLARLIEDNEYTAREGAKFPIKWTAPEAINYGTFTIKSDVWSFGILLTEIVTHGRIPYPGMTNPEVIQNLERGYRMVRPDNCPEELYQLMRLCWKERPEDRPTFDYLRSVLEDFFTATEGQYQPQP

- inhibition [1]: inactive
- inhibition [2]: inactive
Compound: CCOc1c(S(=O)(=O)NC2CC(C)(C)NC(C)(C)C2)ccc(Cl)c1Cl
